SR-BI DiI inh = blocks mouse SR-BI lipid uptake from DiI-HDL; ldlA[mSR-BI] CHO cells, DiI-HDL uptake fluorescence, 3 h; inhibition, % at 12.5 µM; hit rate 0.96% among 320,000;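 active = mean replicate inhibition of at least 70% and a set share of replicates each scoring 70 or more; inconclusive = meets just one of the two criteria; inactive = fails both criteria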;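 note: 0% = median of neutral control wells and 100% = median of positive control wells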
Target sequence (Q61009 whole entry, looked up): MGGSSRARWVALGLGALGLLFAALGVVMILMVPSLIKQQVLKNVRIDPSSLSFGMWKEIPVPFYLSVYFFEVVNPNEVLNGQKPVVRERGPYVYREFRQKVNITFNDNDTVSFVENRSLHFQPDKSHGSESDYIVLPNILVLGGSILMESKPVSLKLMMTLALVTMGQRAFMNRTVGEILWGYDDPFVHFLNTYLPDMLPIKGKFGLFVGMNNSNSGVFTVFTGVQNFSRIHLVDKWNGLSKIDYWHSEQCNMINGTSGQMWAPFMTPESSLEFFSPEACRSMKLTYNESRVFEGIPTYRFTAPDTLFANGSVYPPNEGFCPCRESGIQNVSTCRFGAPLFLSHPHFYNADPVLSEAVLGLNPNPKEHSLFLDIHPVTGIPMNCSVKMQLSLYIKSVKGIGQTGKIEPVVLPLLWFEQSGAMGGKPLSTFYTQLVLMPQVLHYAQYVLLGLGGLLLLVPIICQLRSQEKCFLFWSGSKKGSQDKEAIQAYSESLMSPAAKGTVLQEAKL
CAL PDZ FP-1 = blocks peptide binding to the human CAL PDZ domain; Q9HD26; hit rate 0.92% among 300,000; inhibition, % at 24.9 µM; purified CAL PDZ, TMR-peptide fluorescence polarization, 1 h; AID 602252;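 active = mean inhibition of at least 30% with at least half of replicates also reaching 30%; inconclusive = no clear call, values can overlap the other calls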;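 note: 0% = DMSO neutral control and 100% = excess unlabeled competitor peptide PRC23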
CAL PDZ FP-2 = inhibitors of human CAL PDZ peptide binding. Q9HD26. purified CAL PDZ, TMR-peptide fluorescence polarization, 1 h. inhibition, % at 20 µM. hit rate 0.02% among 330,000. AID 504414;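 active = highest replicate inhibition of at least 40%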;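 note: plate controls were DMSO neutral control wells for no effect and unlabeled competitor peptide control wells for full effect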
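System: tagged CAL PDZ domain. Schedule: 1 h room-temperature incubation prior to read. Signal: fluorescence polarization (mP). Measure: percent inhibition from loss of millipolarization.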
SR-BI DiI-HDL act = SR-BI HDL lipid transfer activation; hit rate 0.096% among 320,000; CHO ldlA[mSR-BI] cells, DiI-HDL uptake fluorescence, 3 h; 100 = double the neutral-control signal; activation, % at 12.5 µM; AID 504775;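 active = mean replicate activation of at least 60% and every replicate at or above 60%; inconclusive = mean or all-replicate condition met, but not both; inactive = mean below 60% and not all replicates reaching 60%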;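 note: 0% = median plate neutral-control signal and 100% = twice that signal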
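Test system: SR-BI-overexpressing, LDLR-lacking CHO cells. Measured by: DiI fluorescence, bottom read. Medium: Ham's F12 with 0.5% BSA, HEPES 25 mM, pH 7.4. Timing: 3 h uptake period with compound, 37 °C.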
miR122 inh = blocks miR-122 activity in Huh7 sensor cells. activation (reporter increase), % at 12.5 µM. AID 602342. hit rate 0.3% among 340,000. Huh7 miR-122 Renilla luciferase sensor, 48 h; neutral wells = 0, positive control = 100;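 active = mean replicate activation score at least 90 and every replicate individually at or above 90; inconclusive = only one of the two criteria met; inactive = neither criterion met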;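 note: higher luciferase means less miR-122 activity so hits act as miR-122 inhibitors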
ARNT-TACC3 inh = ARNT/TACC3 interaction disruption. inhibition, % at 9.99 µM. Q9Y6A5. hit rate 0.66% among 390,000. AlphaScreen His-ARNT PAS-B/GST-TACC3 binding, luminescence; TACC3 fragment carries E629A point mutation;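 active = mean inhibition of replicates at least 50% and at least half of replicates each reaching 50%; inconclusive = half or more replicates reach 50% but mean below 50%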;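 note: 0% = complete ARNT plus TACC3 wells and 100% = ARNT alone without TACC3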
DiI quench = counter-screen for SR-BI lipid transfer inhibitors: DiI fluorescence quenchers; AC50, µM (highest dose often 35 µM), without a hit: at the highest dose activity change, negative = quenching; cell-free DiI-HDL fluorescence quenching, 30 min; AID 540326; shares compounds with SR-BI DiI inh; hit rate 20% among 470;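 active = quenching, a falling signal, with AC50 below a set limit tied to the top valid dose, actives reach about 32 µM in these data; inconclusive = no clear call, values can overlap the other calls; inactive = rising signal, and the rest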
Numbers without * were called inactive; ? = inconclusive; nt = not tested or not shown; [ ] = dose if it differs, or a comment. This is a sample that favours compounds with a hit; in the whole collection about 2.1% have one here.

SMILES	SR-BI DiI inh	CAL PDZ FP-1	CAL PDZ FP-2	SR-BI DiI-HDL act	miR122 inh	ARNT-TACC3 inh	DiI quench
C[C@@H]1CN([C@@H](C)CO)C(=O)c2cc(NC(=O)Nc3ccc4c(c3)OCO4)ccc2O[C@@H]1CN(C)Cc1ccc(Cl)c(Cl)c1	nt	nt	nt	nt	-3[16.7 µM]	23	nt
Cc1c(Nc2nc3ccccc3nc2N2CCN(c3ccccc3)CC2)c(=O)n(-c2ccccc2)n1C	?	-3	-3	-72	nt	2	-8%
CNC[C@H]1OCCCC[C@H](C)Oc2ccc(NC(=O)c3ccncc3)cc2C(=O)N([C@H](C)CO)C[C@@H]1C	nt	nt	nt	nt	-2[16.7 µM]	-11	nt
CCOC(=O)C1CCCN(S(=O)(=O)NC[C@H]2O[C@@H](n3cnc4c(N)ncnc43)[C@H](O)[C@@H]2O)C1 (stereo partly drawn)	81*	-5	0	-81	-1	4	3%
O=C(c1ccc(S(=O)(=O)NCc2ccco2)cc1)N1CCN(Cc2ccccc2)CC1	65	4	0	-65	nt	-3	0%
COc1ccc(-c2nnn(CC(=O)N(CC(=O)NC3CCCC3)c3cccc(C)c3)n2)cc1OC	83*	-2	-1	-83	-7	-11	0%
O=C(CN1CCN(CC(=O)Nc2ccc3c(c2)OC2(CCCCC2)O3)CC1)Nc1cccc(F)c1	68	-23	0	-68	nt	nt	-10%
COc1ccc(NC(=O)Nc2ccc3c(c2)C(=O)N([C@@H](C)CO)C[C@H](C)[C@H](CN(C)C)OCCCC[C@H](C)O3)cc1	nt	nt	nt	nt	-6[16.7 µM]	9	nt
O=S(=O)(O)c1cccc2c(N=Nc3ccc(O)c4ncccc34)cccc12	26	11	3	-26	-5	73*	nt
CCCC#Cc1ccc([C@@H]2[C@@H](CO)N3CCCCN(Cc4cccnc4)C[C@H]23)cc1	nt	nt	nt	nt	12[16.7 µM]	7	nt
COc1ccc(OC)c(NC(=O)CCC(=O)N(Cc2ccc(OC)c(OC)c2)c2nccs2)c1	?	-4	0	-73	nt	-2	-10%
COc1ccc(C2/C=C\CN(S(=O)(=O)c3ccc(C)cc3)CC(=O)N2Cc2cccc(F)c2)cc1 (stereo not drawn)	80*	-4	0	-80	0	11	0%
CCOc1ccccc1CNC(=O)C1CCN(C(=O)c2sccc2-n2cccc2)CC1	70	-3	0	-70	-6	-2	-4%
CCCN(CCC)C(=O)C1CCCN1S(=O)(=O)c1cccc2nsnc12 (stereo not drawn)	4	1	0	-4	0	-6	nt
Cc1c(C(=O)OCc2ccccc2)[nH]c2c1C(=O)CC(c1ccco1)C2 (stereo not drawn)	84*	nt	-1	-84	139*	-5	-3%
O=C(N/N=C/c1ccccn1)C1CC1	0	4	-1	0	2	-12	nt
COc1ccc(-c2nnn(CC(=O)N(C3CCCCC3)C(C)C(=O)NC3CCCC3)n2)cc1OC (stereo not drawn)	86*	nt	-1	-86	-5	-5	1%
C[C@H](CO)N1C[C@H](C)[C@@H](CN(C)C(=O)Nc2cccc3ccccc23)OCCCC[C@H](C)Oc2ccc(NC(=O)CCCN(C)C)cc2C1=O	nt	nt	nt	nt	-6[16.7 µM]	18	nt
C[C@@H]1CN([C@@H](C)CO)C(=O)Cc2cc(NS(C)(=O)=O)ccc2O[C@H]1CN(C)Cc1ccncc1	nt	nt	nt	nt	-11[16.7 µM]	-3	nt
CCOC(=O)c1c(C)n(-c2ccc(C)cc2)c2c(CC(C)=O)c(Br)c(OC)c(O)c12	73*	2	0	-73	2	0	0%
C[C@@H]1CN([C@H](C)CO)C(=O)c2cc(-c3ccncc3)cnc2O[C@@H]1CN(C)C(=O)NC1CCCC1	nt	nt	nt	nt	nt	-6	nt
CCOC(=O)C(=CNc1cc(C)nn1-c1ccccc1)C(=O)OCC	9	-3	-4	-9	0	2	nt
CC1CCCCC1NC(=O)C1CCN(C(=O)c2sccc2-n2cccc2)CC1 (stereo not drawn)	44	nt	0	-44	-8	-4	-2%
O=C(c1ccc(S(=O)(=O)NCc2ccco2)cc1)N1CCN(Cc2ccccc2F)CC1	68	nt	-1	-68	12	7	-5%
O=C(NCC1CCCO1)c1ccc2c(c1)N(Cc1ccc(F)cc1Cl)C(=O)CS2 (stereo not drawn)	-2	0	-2	2	-6	0	-2%
SMILES	SR-BI DiI inh	CAL PDZ FP-1	CAL PDZ FP-2	SR-BI DiI-HDL act	miR122 inh	ARNT-TACC3 inh	DiI quench
CC(=O)c1cccc(NC(=O)c2ccc3c(c2)CCN3S(=O)(=O)c2ccccc2)c1	91*	-3	-2	-91	26	9	1%
O=C(NN=Cc1ccc(F)cc1)c1cccc(S(=O)(=O)N2CCCC2)c1	20	0	-1	-20	nt	2	nt
CO[C@@H]1CN(C)C(=O)c2ccc(NC(C)=O)cc2OC[C@@H](C)N(Cc2cccnc2)C[C@@H]1C	nt	nt	nt	nt	9[16.7 µM]	nt	nt
CC[C@H](C)[C@H](NC(=O)c1ccc(Cl)cc1)C(=O)OCC(=O)c1ccc2c(c1)NC(=O)CO2	86*	-3	nt	-86	4	2	2%
C[C@H](NC(=O)[C@@H]1[C@@H](CO)[C@@H]2Cn3c(cccc3=O)[C@H]1N2C(=O)C1CCCC1)c1ccccc1	nt	nt	nt	nt	-4[16.7 µM]	-4	nt
COCCNC(=O)c1ccc(CS(=O)(=O)c2cccc(C(F)(F)F)c2)o1	75*	0	-1	-75	3	-14	9%
CC(=O)N1CCN(c2ccc(NC(=O)c3ccc(Cl)cc3)cc2)CC1	17	2	-4	-17	-4	5	nt
CSc1ccccc1OCc1cc(C(=O)N(C)Cc2c(C)n[nH]c2C)no1	78*	-3	-1	-78	-3	-3	-4%
COc1ccc(Nc2nc(N)nc(COc3ccc(OC)cc3)n2)cc1	11	-8	0	-11	-3	-4	nt
COc1ccc(C(=O)CSc2nnc(CNC(=O)c3ccc(S(=O)(=O)N(C)C)cc3)o2)cc1	78*	10	-1	-78	3	-3	0%
C[C@H](O)C#Cc1ccc2c(c1)O[C@H](CN(C)Cc1ccc(-c3ccccc3)cc1)[C@H](C)CN([C@@H](C)CO)S2(=O)=O	nt	nt	nt	nt	-17[16.7 µM]	15	nt
Cc1ccc(C)c(N2CCN(CCCNC(=O)Cn3c(=O)c4cccn4c4cccnc43)CC2)c1	?	-1	-4	-70	4	1	-3%
COc1ccc(CN2CCN(C(=O)c3ccc(S(=O)(=O)NCc4ccco4)cc3)CC2)cc1	93*	0	-2	-93	3	3	-5%
